The source made the active and inactive calls.
How the values were obtained:
Type in all cases: cell-based
[1] = target: T1, Peroxisome proliferator-activated receptor gamma (Mus musculus) (UniProt P37238); assay: Agonist activity at PPARgamma in mouse 3T3L1 cells assessed as downregulation of DGAT mRNA level at 10 uM after 6 days […] relative to control; conditions: 3T3-L1
T1 sequence (whole entry): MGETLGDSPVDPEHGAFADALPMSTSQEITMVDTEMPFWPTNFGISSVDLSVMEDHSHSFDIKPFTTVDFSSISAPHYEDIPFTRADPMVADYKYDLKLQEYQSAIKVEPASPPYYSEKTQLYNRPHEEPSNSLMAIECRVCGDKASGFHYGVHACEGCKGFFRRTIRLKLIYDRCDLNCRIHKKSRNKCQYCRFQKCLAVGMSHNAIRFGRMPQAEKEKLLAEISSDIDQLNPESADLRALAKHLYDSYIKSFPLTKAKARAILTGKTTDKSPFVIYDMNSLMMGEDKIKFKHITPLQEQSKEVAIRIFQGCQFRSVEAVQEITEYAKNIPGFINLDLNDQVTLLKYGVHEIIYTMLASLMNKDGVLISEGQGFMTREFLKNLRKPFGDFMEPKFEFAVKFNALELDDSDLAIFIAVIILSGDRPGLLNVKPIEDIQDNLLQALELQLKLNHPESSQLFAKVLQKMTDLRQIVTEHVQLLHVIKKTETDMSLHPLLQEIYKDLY

[2] = target: T2, Peroxisome proliferator-activated receptor gamma (Homo sapiens) (UniProt P37231); assay: Transactivation of PPARgamma (unknown origin) expressed in HEK293 cells co-transfected with AP2-PPRE by luciferase reporter gene assay
T2 sequence (whole entry): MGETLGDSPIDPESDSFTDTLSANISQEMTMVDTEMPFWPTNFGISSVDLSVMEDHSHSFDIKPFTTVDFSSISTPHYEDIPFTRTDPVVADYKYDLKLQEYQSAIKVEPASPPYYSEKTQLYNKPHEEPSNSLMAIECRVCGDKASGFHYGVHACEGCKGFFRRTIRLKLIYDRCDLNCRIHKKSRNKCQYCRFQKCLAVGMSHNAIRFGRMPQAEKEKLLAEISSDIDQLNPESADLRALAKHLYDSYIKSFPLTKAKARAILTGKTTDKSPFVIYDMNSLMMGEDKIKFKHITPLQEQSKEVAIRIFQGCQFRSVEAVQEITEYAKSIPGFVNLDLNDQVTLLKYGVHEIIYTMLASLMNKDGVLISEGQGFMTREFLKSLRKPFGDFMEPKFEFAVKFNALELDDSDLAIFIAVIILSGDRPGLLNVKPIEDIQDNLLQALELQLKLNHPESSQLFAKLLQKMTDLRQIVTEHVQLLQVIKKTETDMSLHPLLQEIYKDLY
Outline: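 PPRE reporter plasmid (AP2 promoter element) transiently co-transfected into HEK-293 cells with RXR, PPARγ and β-galactosidase vectors using Lipofectamine 2000. Cells were treated across a dose–response series, plotted on a log(μM) axis from about −2 to 2. Luciferase was read as relative light units on a luminometer and normalised to β-galactosidase activity measured with ONPG.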

[3] = target: T1, Peroxisome proliferator-activated receptor gamma (Mus musculus); assay: Agonist activity at PPARgamma in mouse 3T3L1 cells assessed as downregulation of FABP mRNA level at 10 uM after 6 days […] relative to control; conditions: 3T3-L1
[4] = target: T1, Peroxisome proliferator-activated receptor gamma (Mus musculus); assay: Agonist activity at PPARgamma in mouse 3T3L1 cells assessed as upregulation of HSL mRNA level at 10 uM after 6 days […] relative to control; conditions: 3T3-L1
[5] = target: T1, Peroxisome proliferator-activated receptor gamma (Mus musculus); assay: Agonist activity at PPARgamma in mouse 3T3L1 cells assessed as upregulation of ATGL mRNA level at 10 uM after 6 days […] relative to control; conditions: 3T3-L1
[6] = target: T1, Peroxisome proliferator-activated receptor gamma (Mus musculus); assay: Agonist activity at PPARgamma in mouse 3T3L1 cells assessed as downregulation of CD36 mRNA level at 10 uM after 6 days […] relative to control; conditions: 3T3-L1
[7] = target: T1, Peroxisome proliferator-activated receptor gamma (Mus musculus); assay: Agonist activity at PPARgamma in mouse 3T3L1 cells assessed as upregulation of MCAD mRNA level at 10 uM after 6 days […] relative to control; conditions: 3T3-L1
[8] = target: T1, Peroxisome proliferator-activated receptor gamma (Mus musculus); assay: Agonist activity at PPARgamma in mouse 3T3L1 cells assessed as downregulation of FATP mRNA level at 10 uM after 6 days […] relative to control; conditions: 3T3-L1
[9] = target: T1, Peroxisome proliferator-activated receptor gamma (Mus musculus); assay: Agonist activity at PPARgamma in mouse 3T3L1 cells assessed as upregulation of ADPN mRNA level at 10 uM after 6 days […] relative to control; conditions: 3T3-L1
[10] = target: T3, Peroxisome proliferator-activated receptor delta (Mus musculus) (UniProt P35396); assay: Agonist activity at PPARdelta in mouse 3T3L1 cells assessed as upregulation of PDK4 mRNA level at 10 uM after 6 days […] relative to control; conditions: 3T3-L1
T3 sequence (whole entry): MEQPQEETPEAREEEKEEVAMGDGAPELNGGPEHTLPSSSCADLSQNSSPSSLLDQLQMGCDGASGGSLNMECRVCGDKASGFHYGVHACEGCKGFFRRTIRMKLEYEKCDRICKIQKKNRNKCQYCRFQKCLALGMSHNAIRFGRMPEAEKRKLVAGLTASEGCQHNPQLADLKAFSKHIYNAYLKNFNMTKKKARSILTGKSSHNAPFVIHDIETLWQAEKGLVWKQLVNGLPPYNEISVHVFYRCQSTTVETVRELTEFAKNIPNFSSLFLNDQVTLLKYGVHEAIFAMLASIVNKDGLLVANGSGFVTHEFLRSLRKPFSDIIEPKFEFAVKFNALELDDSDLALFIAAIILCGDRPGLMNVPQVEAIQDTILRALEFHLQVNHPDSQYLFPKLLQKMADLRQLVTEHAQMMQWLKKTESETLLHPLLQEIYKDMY

Measured: Activity

Cc1ccc(CNCCCN(Cc2ccc(C(=O)O)cc2)Cc2cc(C(F)(F)F)cc(C(F)(F)F)c2)cc1
active: all assays above

Reference: ChEMBL document CHEMBL2331444, “Design, development and evaluation of novel dual PPARδ/PPARγ agonists” (Bioorg Med Chem Lett, 2013)
